The results in this text go back to ChEMBL document CHEMBL1921792, “Synthesis and anticonvulsant activity of trans- and cis-2-(2,6-dimethylphenoxy)-N-(2- or 4-hydroxycyclohexyl)acetamides and their amine analogs” (Bioorg Med Chem, 2011).

A word on the ED50: it is the dose at which the effect has come halfway, by size or by number of responders. As usually defined, the TD50 is the 50% point of the dose-response relation for the toxic effect studied.

Series [1] has as its system Mus musculus. The series is described as follows: Anticonvulsant activity in ip dosed mouse assessed as protection against maximal electric shock-induced seizures. The series is classed as functional.
Series [2] is filed under the species Mus musculus. The series is described as follows: Protective index, ratio of TD50 for neurotoxicity in mouse to ED50 for inhibition of maximal electroshock-induced seizures in mouse. The series is classed as functional.
The subject of series [3] is Mus musculus. Description: Neurotoxicity in mouse assessed as inability to maintain equilibrium on rotarod at 300 mg/kg, ip after 0.25 hrs using rotarod test. More on the design: dose 300 mg/kg, route intraperitoneal. The series is classed as toxicity, organism-based. The conditions noted are these: in vivo. The method, boiled down: (§1)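 Drug given ip to mice as a suspension in 0.5% methylcellulose. At the stated time after dosing, each mouse was placed on a 1 inch knurled rod turning at 6 rpm. Neurotoxicity = inability to stay balanced at least 1 min in each of three trials. Scored as animals toxic/animals tested in small groups.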

Series [4] concerns Mus musculus. The series is described as follows: Neurotoxicity in mouse assessed as inability to maintain equilibrium on rotarod at 300 mg/kg, ip after 4 hrs using rotarod test. The series is classed as toxicity, organism-based. On the set-up: dose 300 mg/kg, route intraperitoneal. The settings on record: in vivo. Put shortly:
as §1
For orientation: Falling from the rotarod earlier than controls is read as motor impairment.

Series [5] relates to Mus musculus. The series is described as follows: Neurotoxicity in mouse assessed as inability to maintain equilibrium on rotarod at 300 mg/kg, ip after 0.5 hrs using rotarod test. More on the design: dose 300 mg/kg, route intraperitoneal. The settings on record: in vivo. It is filed as toxicity, organism-based. Put shortly: as §1
For series [6], the system named is Mus musculus. Description: Neurotoxicity in mouse assessed as inability to maintain equilibrium on rotarod at 100 mg/kg, ip after 0.5 hrs by rotarod test. It is filed as toxicity, organism-based. On the set-up: dose 100 mg/kg, route intraperitoneal. The conditions noted are these: in vivo. Put shortly: as §1
Series [7] relates to Mus musculus. The series is described as follows: Neurotoxicity in mouse assessed as inability to maintain equilibrium on rotarod at 300 mg/kg, ip after 2 hrs using rotarod test. The series is classed as toxicity, organism-based. On the set-up: dose 300 mg/kg, route intraperitoneal. The settings on record: in vivo. The method, boiled down:
as §1

Series [8] concerns Mus musculus. The series is described as follows: Neurotoxicity in mouse assessed as inability to maintain equilibrium on rotarod at 300 mg/kg, ip after 0.5 hrs by rotarod test. It is filed as toxicity, organism-based. On the set-up: dose 300 mg/kg, route intraperitoneal. The settings on record: in vivo. Put shortly:
as §1

Series [9] deals with Mus musculus. The series is described as follows: Neurotoxicity in ip dosed mouse assessed as inability to maintain equilibrium on rotarod by rotarod test. The series is classed as toxicity, organism-based. The settings on record: in vivo. Put shortly: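 Mice dosed ip with a suspension in 0.5% methylcellulose, then placed on a 1 inch knurled plastic rod rotating at 6 rpm. Toxicity = failure to keep equilibrium for at least 1 min in each of three trials.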

As to `Cc1cccc(C)c1OCC(=O)NC1CCCCC1O.Cl` (racemic; 4), the ED50 in [1] turned out to be 78.83 mg/kg. The “Ratio TD50/ED50” value in series [2] turned out to be 1.493. The Activity entry in series [3] was “Toxic”; in series [4], “Non-toxic”; in series [5], “Toxic”; in series [6] it was “Non-toxic”; in series [7] it was “Non-toxic”; in series [8], “Non-toxic”. Besides, the TD50 in [9] is 117.73 mg/kg.
